The record followed here is ChEMBL document CHEMBL1133667, “A structure-affinity relationship study on derivatives of N-[2-[4-(4-Chlorophenyl)piperazin-1-yl]ethyl]-3-methoxybenzamide, a high-affinity and selective D(4) receptor ligand” (J Med Chem, 2000).

Assay [1] concerns the target T1, 5-hydroxytryptamine receptor 1A (Rattus norvegicus, UniProt P19327).
T1 sequence (P19327 whole entry): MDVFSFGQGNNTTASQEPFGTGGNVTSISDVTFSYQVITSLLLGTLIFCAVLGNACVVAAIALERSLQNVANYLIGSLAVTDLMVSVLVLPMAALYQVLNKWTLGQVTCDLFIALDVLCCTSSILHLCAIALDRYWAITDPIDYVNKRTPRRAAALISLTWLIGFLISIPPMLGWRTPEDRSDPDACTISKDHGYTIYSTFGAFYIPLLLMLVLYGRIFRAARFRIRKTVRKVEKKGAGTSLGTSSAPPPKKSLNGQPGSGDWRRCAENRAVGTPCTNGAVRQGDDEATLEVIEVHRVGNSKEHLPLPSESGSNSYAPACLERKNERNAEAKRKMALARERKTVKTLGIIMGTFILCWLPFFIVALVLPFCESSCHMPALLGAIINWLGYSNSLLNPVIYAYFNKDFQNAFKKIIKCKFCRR
As to the kind of experiment: In vitro binding affinity at 5-hydroxytryptamine receptor 1A receptor in rat hippocampal membranes by [3H]8-OH-DPAT displacement. The assay is classed as cell membranes, Hippocampus.

In assay [2] the target is T2, Adrenergic receptor alpha-1 (Rattus norvegicus, UniProt P15823+P23944+P43140).
T2 sequence (P15823 whole entry): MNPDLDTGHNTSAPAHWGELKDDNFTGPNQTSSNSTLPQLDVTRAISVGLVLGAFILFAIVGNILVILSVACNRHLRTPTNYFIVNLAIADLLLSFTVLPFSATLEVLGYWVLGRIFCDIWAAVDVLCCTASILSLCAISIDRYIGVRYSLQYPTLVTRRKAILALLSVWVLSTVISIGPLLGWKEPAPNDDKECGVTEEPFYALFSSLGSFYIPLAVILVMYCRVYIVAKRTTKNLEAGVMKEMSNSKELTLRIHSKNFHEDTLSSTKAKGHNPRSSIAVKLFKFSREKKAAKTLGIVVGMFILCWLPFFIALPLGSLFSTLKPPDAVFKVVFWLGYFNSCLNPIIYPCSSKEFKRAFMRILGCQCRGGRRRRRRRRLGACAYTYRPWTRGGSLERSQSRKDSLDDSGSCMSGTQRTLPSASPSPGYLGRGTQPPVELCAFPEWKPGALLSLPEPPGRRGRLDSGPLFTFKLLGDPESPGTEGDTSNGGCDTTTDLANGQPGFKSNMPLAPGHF
T2 sequence (P23944 whole entry): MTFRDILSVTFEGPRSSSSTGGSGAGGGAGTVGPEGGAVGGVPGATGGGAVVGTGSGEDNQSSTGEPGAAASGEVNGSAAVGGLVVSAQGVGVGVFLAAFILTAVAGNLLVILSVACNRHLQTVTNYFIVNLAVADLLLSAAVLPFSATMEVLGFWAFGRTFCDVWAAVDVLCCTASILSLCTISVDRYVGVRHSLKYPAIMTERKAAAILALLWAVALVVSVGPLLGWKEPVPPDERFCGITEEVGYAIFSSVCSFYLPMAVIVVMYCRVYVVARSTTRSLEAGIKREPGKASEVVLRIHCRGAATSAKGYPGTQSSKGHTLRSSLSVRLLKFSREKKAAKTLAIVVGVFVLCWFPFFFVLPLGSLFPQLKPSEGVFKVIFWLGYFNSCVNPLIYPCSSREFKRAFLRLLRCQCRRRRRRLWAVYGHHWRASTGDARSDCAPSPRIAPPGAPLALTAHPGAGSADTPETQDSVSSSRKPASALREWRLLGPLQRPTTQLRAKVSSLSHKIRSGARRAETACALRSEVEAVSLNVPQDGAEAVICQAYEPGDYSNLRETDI
T2 sequence (P43140 whole entry): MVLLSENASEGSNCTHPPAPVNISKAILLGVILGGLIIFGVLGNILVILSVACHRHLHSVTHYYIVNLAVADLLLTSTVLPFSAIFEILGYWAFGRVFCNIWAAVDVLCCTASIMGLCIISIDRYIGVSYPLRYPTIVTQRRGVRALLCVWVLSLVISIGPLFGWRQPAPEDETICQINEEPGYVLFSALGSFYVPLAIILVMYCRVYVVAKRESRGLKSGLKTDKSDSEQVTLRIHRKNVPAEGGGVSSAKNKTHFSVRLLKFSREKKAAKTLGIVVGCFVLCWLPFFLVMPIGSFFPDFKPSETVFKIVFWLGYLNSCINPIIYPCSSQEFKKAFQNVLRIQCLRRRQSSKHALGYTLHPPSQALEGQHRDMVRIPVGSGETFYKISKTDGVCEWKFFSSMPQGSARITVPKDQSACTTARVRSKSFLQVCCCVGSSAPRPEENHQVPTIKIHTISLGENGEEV
Briefly: In vitro binding affinity towards alpha-1 adrenergic receptor by using [3H]prazosin in rat brain cortex membranes. It counts as cell membranes.

In assay [3] the target is T3, Adrenergic receptor alpha-1 (Rattus norvegicus) (UniProt P15823+P23944+P43140). Briefly: (§1) Tested in vitro for % inhibition against alpha-1 adrenergic receptor. It counts as protein assay. Set-up: concentration or dose not given beside the values. Particulars: concentration not given here. The procedure, abridged:
(§2)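 Drug at 10^-5–10^-11 M, 50 min at 25 °C. Filtered on GF/B filters presoaked in 0.5% polyethylenimine. Nonspecific binding with 1 µM prazosin. Percentage inhibition of specific binding reported at the stated concentration.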

Assay [4] has as its target T4, D(4) dopamine receptor (Homo sapiens, UniProt P21917).
T4 sequence (P21917 whole entry): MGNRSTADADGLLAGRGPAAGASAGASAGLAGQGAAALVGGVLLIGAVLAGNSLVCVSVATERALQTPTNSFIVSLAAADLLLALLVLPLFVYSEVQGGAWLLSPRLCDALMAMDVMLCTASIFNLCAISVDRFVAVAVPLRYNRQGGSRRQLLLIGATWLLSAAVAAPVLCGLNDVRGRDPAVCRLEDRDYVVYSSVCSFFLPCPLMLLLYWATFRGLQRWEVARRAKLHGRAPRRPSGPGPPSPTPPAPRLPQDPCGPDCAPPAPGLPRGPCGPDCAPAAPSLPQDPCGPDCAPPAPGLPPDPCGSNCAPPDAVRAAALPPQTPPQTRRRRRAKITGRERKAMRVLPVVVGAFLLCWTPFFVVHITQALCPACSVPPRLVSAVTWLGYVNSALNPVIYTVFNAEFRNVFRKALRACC
Briefly: In vitro binding affinity at human Dopamine receptor D4.4 by [3H]YM-09151-2 displacement.

For assay [5], the target named is T5, D(2) dopamine receptor (Homo sapiens, UniProt P14416). As to the kind of experiment: In vitro binding affinity at human Dopamine receptor D2 (long) by [3H]spiroperidol displacement.
For assay [6], the target named is T5, D(2) dopamine receptor. Briefly: In vitro binding affinity towards human Dopamine receptor D2L, using [3H]spiroperidol radioligand in Sf9 baculovirus expression.
Assay [7] deals with T3, Adrenergic receptor alpha-1 (Rattus norvegicus). As to the kind of experiment: Tested in vitro for %inhibition against alpha-1 adrenergic receptor. Particulars: concentration not given here. It counts as protein assay. The procedure, abridged:
as §2

In assay [8] the target is T6, 5-hydroxytryptamine receptor 1A (Rattus norvegicus) (UniProt P19327).
T6 sequence (whole entry): T1 sequence (P19327 whole entry)
Briefly: Tested in vitro for % inhibition against (serotonin)5-HT 1A receptor. Particulars: concentration not given here.

The target of assay [9] is T3, Adrenergic receptor alpha-1 (Rattus norvegicus). Described as §1. The assay is classed as protein assay. Particulars: concentration not given here. The method in brief: as §2

T5 sequence (P14416 whole entry): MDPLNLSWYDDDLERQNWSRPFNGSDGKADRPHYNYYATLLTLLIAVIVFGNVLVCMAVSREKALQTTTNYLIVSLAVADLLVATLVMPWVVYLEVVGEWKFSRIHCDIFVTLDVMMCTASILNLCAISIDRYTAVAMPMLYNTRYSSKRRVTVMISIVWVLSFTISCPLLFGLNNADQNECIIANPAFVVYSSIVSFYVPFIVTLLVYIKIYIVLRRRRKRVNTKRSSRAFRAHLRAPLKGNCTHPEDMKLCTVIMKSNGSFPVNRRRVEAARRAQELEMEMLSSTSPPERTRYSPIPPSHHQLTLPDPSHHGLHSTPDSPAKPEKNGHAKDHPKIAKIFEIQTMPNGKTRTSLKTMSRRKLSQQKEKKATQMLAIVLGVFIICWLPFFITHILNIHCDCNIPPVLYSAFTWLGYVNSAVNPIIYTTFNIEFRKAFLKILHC

As usually defined, the Ki is the equilibrium dissociation constant of an inhibitor or competing ligand from its target. A word on the inhibition: it is the drop in the measured response relative to a control, in per cent. `COc1ccc2c(c1)C(CCCN1CCN(c3ccc(Cl)cc3)CC1)CCC2` (stereo unspecified): the inhibition constant Ki is 0.708 µM in [1], greater than 0.85 µM in assay [2], 0.391 µM in [4] and 0.98 µM in assay [5]. Besides, the inhibition in [3] was 19%.
In the case of `COc1cccc2c1CCN(CCN1CCN(c3ccc(Cl)cc3)CC1)C2=O`, the inhibition constant Ki in assay [1] came to 0.451 µM; in assay [2], 0.631 µM; in assay [4], 0.042 µM; in [6], 3.17 µM.
As for `COc1cccc(C(=O)CCCN2CCN(c3ccc(Cl)cc3)CC2)c1`, the inhibition constant (Ki) stood at 0.183 µM in assay [1], 0.908 µM in [2], 0.004 µM in assay [4] and 2.55 µM in assay [5].
Take `COc1cccc2c1CCCC2NCCN1CCN(c2ccc(Cl)cc2)CC1.Cl.Cl` (stereo unspecified): the Ki in assay [1] was 0.821 µM; in assay [2], greater than 0.85 µM; in [4], 0.032 µM; in assay [5], 3.18 µM. The inhibition in assay [3] is 27%.
`COc1cccc(CCCCN2CCN(c3ccc(Cl)cc3)CC2)c1`: the Ki was 0.514 µM in assay [1], greater than 0.85 µM in assay [2], 0.204 µM in [4] and 2.74 µM in [5]. Further, the inhibition in assay [7] came to 25%.
In the case of `COc1cccc(NC(=O)CCN2CCN(c3ccc(Cl)cc3)CC2)c1`, the Ki in [1] turned out to be 0.859 µM; in assay [2] it was 0.303 µM; in assay [4] it was 0.042 µM; in [5] it was 0.282 µM.
Take `COc1cccc2c1CCCC2CCCN1CCN(c2ccc(Cl)cc2)CC1` (stereo unspecified): the Ki in [1] was 0.105 µM; in [2], greater than 0.85 µM; in assay [4], 0.416 µM; in [5], 3.4 µM. Besides, the inhibition in assay [3] turned out to be 34%.
In the case of `COc1cccc(C(=O)N(C)CCN2CCN(c3ccc(Cl)cc3)CC2)c1`, the inhibition in [8] was 18%; in assay [9] it was 22%. Further, the inhibition constant (Ki) was greater than 0.85 µM in [1], greater than 0.85 µM in [2], 0.18 µM in assay [4] and greater than 0.85 µM in assay [5].
On to `COc1ccc2c(c1)C(=O)N(CCN1CCN(c3ccc(Cl)cc3)CC1)CC2`, for which the inhibition constant Ki was 0.011 µM in assay [1], greater than 0.85 µM in assay [2], 0.141 µM in assay [4] and 3.96 µM in [5]. Besides, the inhibition in [3] stood at 33%.
In the same order, the values of `COc1ccc2c(c1)C(NCCN1CCN(c3ccc(Cl)cc3)CC1)CCC2` (stereo unspecified) are greater than 0.85 µM, greater than 0.85 µM, 0.046 µM, 0.262 µM and 37%.
For the compound `COc1cccc(CNCCN2CCN(c3ccc(Cl)cc3)CC2)c1`, the Ki in assay [1] is greater than 0.85 µM; in assay [2] it was greater than 0.85 µM; in assay [4] it was 0.023 µM; in [5] it was 5 µM. The compound also displayed an inhibition in [3] of 12%.
In the case of `COc1cccc(C(=O)CCCCN2CCN(c3ccc(Cl)cc3)CC2)c1`, the inhibition constant (Ki) in [1] was 0.037 µM; in assay [2] it was 0.146 µM; in [4], 0.021 µM; in [5], greater than 0.85 µM.
In the same order, the values of `COc1cccc(C(=O)CCCCCN2CCN(c3ccc(Cl)cc3)CC2)c1` are 0.045 µM, 0.678 µM, 0.28 µM and greater than 0.85 µM.
